The results in this text go back to ChEMBL document CHEMBL1765073, “Synthesis and structure-activity relationship studies of urea-containing pyrazoles as dual inhibitors of cyclooxygenase-2 and soluble epoxide hydrolase” (J Med Chem, 2011).

Calls of active or inactive are those of the source. The rule behind the calls is not given here.

The target of data set [1] is T1, Prostaglandin G/H synthase 1 (Ovis aries) (UniProt P05979).
T1 sequence (whole entry): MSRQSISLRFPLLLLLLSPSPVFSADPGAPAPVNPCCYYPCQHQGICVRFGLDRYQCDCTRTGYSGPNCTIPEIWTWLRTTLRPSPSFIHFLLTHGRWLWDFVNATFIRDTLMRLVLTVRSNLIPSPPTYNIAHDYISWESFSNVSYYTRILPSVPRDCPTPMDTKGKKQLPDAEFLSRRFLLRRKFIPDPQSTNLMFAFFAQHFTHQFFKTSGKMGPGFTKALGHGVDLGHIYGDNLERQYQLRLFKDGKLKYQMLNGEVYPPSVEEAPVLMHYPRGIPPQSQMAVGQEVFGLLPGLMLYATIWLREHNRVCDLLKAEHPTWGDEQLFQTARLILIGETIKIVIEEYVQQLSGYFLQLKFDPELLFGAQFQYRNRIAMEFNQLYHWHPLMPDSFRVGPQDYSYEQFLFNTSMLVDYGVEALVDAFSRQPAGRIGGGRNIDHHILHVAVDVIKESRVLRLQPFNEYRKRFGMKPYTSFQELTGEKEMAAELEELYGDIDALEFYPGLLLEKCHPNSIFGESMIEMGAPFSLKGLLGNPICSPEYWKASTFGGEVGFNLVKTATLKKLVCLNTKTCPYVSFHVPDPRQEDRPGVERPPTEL
Briefly: Inhibition of ovine COX-1 at 100 uM after 2 mins by fluorescence assay. Summed up:
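Ovine COX-1 was tested in a fluorescent kit assay in 100 mM Tris-HCl, pH 8.0, with heme and ADHP substrate. Inhibitor was added at a final 100 µM, then the reaction was started with arachidonic acid for 2 min at room temperature. Resorufin was read at ex 535/em 590 nm, and % inhibition was taken against a no-inhibitor control.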

In data set [2] the test system is Rattus norvegicus. As to the kind of experiment: Toxicity in Sprague-Dawley rat von Frey hair mechanically-stimulated […] pain model assessed as acute observable symptoms of toxicity at 10 mg/kg, sc after 9 hrs. Type of data set: organism-based. Also on record: dose 10 mg/kg, route subcutaneous. The following applies: in vivo. Put shortly:
(§1)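 Male Sprague-Dawley rats treated s.c. (10 mg/kg, PEG400 vehicle) in the LPS von Frey study were observed over nine hours on the test day. Animals were checked for behavioral changes and for acute signs such as lacrimation, porphyrin exudation, frozen or hunched posture, gasping or chattering.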

The subject of data set [3] is Rattus norvegicus. As to the kind of experiment: Antiallodynic activity in Sprague-Dawley rat von Frey hair mechanically-stimulated inflammatory pain model assessed as reversal of LPS-induced decrease in paw withdrawal latency at 10 mg/kg, sc administered 60 mins before LPS challenge.
Data set [4] concerns Rattus norvegicus. As to the kind of experiment: Toxicity in Sprague-Dawley rat von Frey hair mechanically-stimulated […] pain model assessed as overt signs of behavioral changes at 10 mg/kg, sc after 9 hrs. Type of data set: organism-based. Also on record: dose 10 mg/kg, route subcutaneous. The following applies: in vivo. Put shortly: as §1
The target of data set [5] is T2, Polyunsaturated fatty acid 5-lipoxygenase (Homo sapiens) (UniProt P09917).
T2 sequence (whole entry): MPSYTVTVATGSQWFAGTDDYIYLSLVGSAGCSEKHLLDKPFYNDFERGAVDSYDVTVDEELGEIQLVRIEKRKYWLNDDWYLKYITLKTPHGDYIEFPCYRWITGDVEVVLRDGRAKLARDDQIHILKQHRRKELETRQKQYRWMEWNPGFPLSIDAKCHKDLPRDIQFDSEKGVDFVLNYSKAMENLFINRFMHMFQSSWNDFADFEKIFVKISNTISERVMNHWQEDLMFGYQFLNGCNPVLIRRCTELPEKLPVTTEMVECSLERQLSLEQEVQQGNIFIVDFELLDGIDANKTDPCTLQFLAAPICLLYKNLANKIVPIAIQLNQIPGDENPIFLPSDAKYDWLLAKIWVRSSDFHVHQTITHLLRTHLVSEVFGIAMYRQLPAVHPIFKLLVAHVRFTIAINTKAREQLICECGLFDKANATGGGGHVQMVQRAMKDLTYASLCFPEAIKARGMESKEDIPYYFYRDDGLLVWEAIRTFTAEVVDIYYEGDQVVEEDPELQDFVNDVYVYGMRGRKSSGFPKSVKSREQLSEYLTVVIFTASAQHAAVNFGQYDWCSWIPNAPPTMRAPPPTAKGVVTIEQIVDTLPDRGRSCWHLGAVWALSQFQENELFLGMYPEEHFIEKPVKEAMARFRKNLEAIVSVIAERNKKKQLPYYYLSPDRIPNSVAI
Briefly: Inhibition of human 5-lipoxygenase at 10 uM.

The next data set has as its system U-937. As to the kind of experiment: Cytotoxicity against human U937 cells. Type of data set: cell-based.
Data set [6] is described as follows: Half life in Sprague-Dawley rat at 1 mg/kg, po. Type of data set: ADME, organism-based. Also on record: dose 1 mg/kg, route oral. The conditions noted are these: in vivo. Put shortly:
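Male Sprague-Dawley rats (8 weeks, 250–300 g, n = 4) were dosed orally at 1 mg/kg in oleic-ester-rich triglyceride with 10% PEG 400. Tail-vein blood (10 µL) was taken at 0–24 h, mixed with water and stored at −80 °C. Drug was quantified by LC/MS/MS, and t1/2 came from non-compartmental analysis of each rat.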

For orientation: inhibition means the change of the read-out against control, counted positive when it falls. A higher inhibition goes with a strong effect. Turning to `NS(=O)(=O)c1ccc(-n2nc(CCCNC(=O)NC3CCCCCC3)cc2-c2ccccc2)cc1`, the inhibition in data set [1] worked out at 10%.

Regarding `NS(=O)(=O)c1ccc(-n2nc(CCCNC(=O)Nc3ccc(C(F)(F)F)cc3)cc2-c2ccccc2)cc1`, the Activity entry with Rattus norvegicus [2], with Rattus norvegicus [4] and in the data set with U-937 was “Non-toxic” each time. In addition, the outcome in the data set with Rattus norvegicus [3] was Active. Also, the results for the inhibition in data set [5] and in data set [1] were 83% and 23%, respectively.

In turn, `Cc1ccc(-c2cc(CCCNC(=O)Nc3cccc(C(F)(F)F)c3)nn2-c2ccc(S(N)(=O)=O)cc2)cc1` came in with an inhibition in data set [1] of 12%.

In data set [1], `CS(=O)(=O)c1ccc(-n2nc(CNC(=O)Nc3ccc(OC(F)(F)F)cc3)cc2-c2ccccc2)cc1` showed an inhibition of 10%.

In data set [1], `CS(=O)(=O)c1ccc(-n2nc(CNC(=O)NC3CCCCCC3)cc2-c2ccccc2)cc1` showed an inhibition of 3%.

The molecule `NS(=O)(=O)c1ccc(-n2nc(CCCNC(=O)NC34CC5CC(CC(C5)C3)C4)cc2-c2ccccc2)cc1` registered an inhibition in data set [1] of 7%.

With `CS(=O)(=O)c1ccc(-n2nc(CNC(=O)NC34CC5CC(CC(C5)C3)C4)cc2-c2ccccc2)cc1`, the inhibition in data set [1] is 13%.

In data set [1], `CS(=O)(=O)c1ccc(-n2nc(CNC(=O)Nc3cccc(C(F)(F)F)c3)cc2-c2ccccc2)cc1` showed an inhibition of 8%.

In data set [1], `NS(=O)(=O)c1ccc(-n2nc(CCCNC(=O)Nc3ccccc3)cc2-c2ccccc2)cc1` showed an inhibition of 16%.

For `O=C(NC12CC3CC(CC(C3)C1)C2)N[C@H]1CC[C@H](Oc2ccc(C(=O)O)cc2)CC1`, in the data set with Rattus norvegicus [3], the outcome was Active. This molecule had an inhibition in data set [1] of 25%.

For `Cc1ccc(-c2cc(C(F)(F)F)nn2-c2ccc(S(N)(=O)=O)cc2)cc1`, in the data set with Rattus norvegicus [3], the outcome was Active. The same molecule came in with an inhibition in data set [5] of 80%.

As to `NS(=O)(=O)c1ccc(-n2nc(NC(=O)Nc3cccc(C(F)(F)F)c3)cc2-c2ccccc2)cc1`, the inhibition in data set [1] is 34%.

Molecule `NS(=O)(=O)c1ccc(-n2nc(CCCNC(=O)Nc3cccc(C(F)(F)F)c3)cc2-c2ccccc2)cc1` came in with an inhibition in data set [1] of 27%.

The half-life is the time in which the quantity being followed falls by half. A low value points to rapid decline. In data set [6], `NS(=O)(=O)c1ccc(-n2nc(CCCNC(=O)Nc3ccc(OC(F)(F)F)cc3)cc2-c2ccccc2)cc1` had a half-life of 12 h. Further, the inhibition in data set [1] was found to be 14%.

`NS(=O)(=O)c1ccc(-n2nc(CCNC(=O)Nc3cccc(C(F)(F)F)c3)cc2-c2ccccc2)cc1` returned an inhibition in data set [1] of 22%.

`NS(=O)(=O)c1ccc(-n2nc(CNC(=O)Nc3cccc(C(F)(F)F)c3)cc2-c2ccccc2)cc1` registered an inhibition in data set [1] of 17%.

Molecule `CC(C)c1cccc(C(C)C)c1NC(=O)NCCCc1cc(-c2ccccc2)n(-c2ccc(S(N)(=O)=O)cc2)n1` returned an inhibition in data set [1] of 6%.

In data set [1], `NS(=O)(=O)c1ccc(-n2nc(CCCNC(=O)Nc3ccc(Cl)cc3)cc2-c2ccccc2)cc1` registered an inhibition of 15%.

For `CS(=O)(=O)c1ccc(-n2nc(CCCNC(=O)Nc3cccc(C(F)(F)F)c3)cc2-c2ccccc2)cc1`, in data set [1], the inhibition is 6%.

As for `CS(=O)(=O)c1ccc(-n2nc(CNC(=O)Nc3ccc(C(F)(F)F)cc3)cc2-c2ccccc2)cc1`, in data set [1], the inhibition was 11%.

In data set [1], `CC(C)(C)c1cc(CNC(=O)Nc2cccc(C(F)(F)F)c2)nn1-c1ccc(S(C)(=O)=O)cc1` had an inhibition of 2%.
